Source: PubChem BioAssay (several laboratories)
A selection: hits, their analogues and other compounds. The true share with any hit is near 5.1%.
Hsp90 inh: displaces geldanamycin probe from tumor Hsp90 | inhibition, % at 30 µM | NCI-N417 lysate Hsp90, Cy3B-geldanamycin FP displacement | P07900 | hit rate 0.35% among 64,000;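 active = inhibition above 50%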
M1 antag: M1 muscarinic receptor (rat) antagonism; hit rate 3.4% among 64,000; P08482; CHO-M1 cells, Fluo-4 calcium, ACh EC80 antagonist mode; active compounds read low; B-score at 10 µM;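 active = calcium fluorescence response, raw or row-and-column corrected B-score, differing from the plate sample mean either way at a set confidence level, mostly lower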
E coli WT exp: growth inhibitors of E. coli BW25113 wild type; OD600 absorbance; growth inhibition, % at 100 µM; hit rate 0.15% among 98,000; AID 710;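 active = growth inhibition above about 50% at one test dose, limit read from the data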;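 note: growth measured after 20 h incubation at 37 °C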
BAP1 inh: blocks human BAP1 ubiquitin-AMC hydrolysis; recombinant BAP1, Ub-AMC hydrolysis fluorescence kinetic; active compounds read low; Q92560; hit rate 0.48% among 72,000; calls only at 20 µM;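 active = activity remaining at or below 50% of control, provided the compound also passes the data quality filters; inactive = the rest, including low values that fail the filters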
Target sequence (Q92560 whole entry, looked up): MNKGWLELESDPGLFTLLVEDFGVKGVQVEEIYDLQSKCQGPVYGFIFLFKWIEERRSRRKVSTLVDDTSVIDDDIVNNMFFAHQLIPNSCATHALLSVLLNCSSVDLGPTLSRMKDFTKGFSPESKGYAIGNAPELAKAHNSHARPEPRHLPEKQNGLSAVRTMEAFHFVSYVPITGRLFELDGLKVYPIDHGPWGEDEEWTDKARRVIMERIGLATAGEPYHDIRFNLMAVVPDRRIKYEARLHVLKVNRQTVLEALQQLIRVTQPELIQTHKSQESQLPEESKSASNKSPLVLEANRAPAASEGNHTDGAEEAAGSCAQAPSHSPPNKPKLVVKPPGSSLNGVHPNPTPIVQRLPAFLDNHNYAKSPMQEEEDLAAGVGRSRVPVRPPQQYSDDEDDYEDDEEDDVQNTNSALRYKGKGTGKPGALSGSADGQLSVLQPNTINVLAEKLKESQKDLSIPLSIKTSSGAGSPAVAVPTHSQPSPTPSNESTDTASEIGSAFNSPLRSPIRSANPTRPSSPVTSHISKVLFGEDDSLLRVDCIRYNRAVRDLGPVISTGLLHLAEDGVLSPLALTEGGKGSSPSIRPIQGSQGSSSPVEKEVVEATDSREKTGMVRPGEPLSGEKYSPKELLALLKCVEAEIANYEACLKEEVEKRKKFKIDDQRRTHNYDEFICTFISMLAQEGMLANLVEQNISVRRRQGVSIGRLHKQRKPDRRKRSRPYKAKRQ
Ecoli tolC: E. coli tolC mutant growth inhibition; growth inhibition, % at 10 µM (by protocol); E. coli BW25113 tolC mutant growth, OD615; hit rate 2.2% among 65,000;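 active = growth inhibition at or above a cutoff equal to the mean over every tested compound plus 3 SD, cut at about 60% in these data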;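 note: growth measured after 20 h incubation at 37 °C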
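Test system – E. coli BW25113 ΔtolC::kan, tolC deletion mutant strain · Detection – OD at 615 nm · Buffer or medium – LB with kanamycin 50 µg/mL · Times – 20 h compound exposure of bacteria at 37 °C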
M1 ag: activates the M1 muscarinic receptor | CHO-M1 cells, Fluo-4 calcium fluorescence, agonist mode; active compounds read high | B-score at 10 µM | hit rate 3% among 64,000 | AID 626;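 active = fluorescence rise, raw or as B-score row- and column-corrected plate score, outside the 99.7% band of its plate's samples, either direction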
M1 antag conf: M1 muscarinic receptor (rat) antagonism, confirmed. shares compounds with M1 antag. CHO-M1 cells, Fluo-4 calcium, ACh EC80 antagonism; active compounds read low. calcium response (max-min fluorescence) at 10 µM. hit rate 43% among 1,700;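 active = calcium response below the same-plate mean of wells given acetylcholine alone at its 80%-effect dose, minus 3 SD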
mGluR4 antag: acts on human mGluR4 in M1 antagonist selectivity test | AID 678 | shares compounds with M1 antag | fluorescence response (max-min) at 10 µM | CHO-mGluR4 calcium flux, Fluo-4 fluorescence, glutamate EC80; active compounds read low | hit rate 0.9% among 1,700;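 active = fluorescence response below the plate's average for near-maximal glutamate wells, less 3 SD of those wells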;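 note: raw unnormalized fluorescence span taken in the window right after glutamate addition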
Hits are given with their value; i = inactive; nt = no result shown.

SMILES	Hsp90 inh	M1 antag	E coli WT exp	BAP1 inh	Ecoli tolC	M1 ag	M1 antag conf	mGluR4 antag
COc1cccc(N2C(=O)CC(NCc3ccc(S(N)(=O)=O)cc3)C2=O)c1 (stereo not given)	nt	nt	nt	i	nt	nt	nt	nt
CC(C(=O)c1ccccc1)n1cnc2ccccc2c1=O (stereo not given)	i	-10	i	i	i	i	i	i
CN1CCN(CCC(=O)N2c3ccccc3Sc3ccc(Cl)cc32)CC1	i	-11	i	i	i	i	268	i
CCOc1ccc(-c2[nH]ncc2-c2ccc(OC)c(OC)c2)c(O)c1	i	i	i	i	i	i	nt	nt
CCOC(=O)c1sc(NC(=O)c2cccs2)nc1C	nt	nt	i	nt	nt	nt	nt	nt
NC(N)=NS(=O)(=O)c1ccc(N=Cc2cc(Br)ccc2O)cc1	nt	nt	nt	i	nt	nt	nt	nt
COCCCn1c(=N)c(C(=O)NCc2ccc3c(c2)OCO3)cc2c(=O)n3cccc(C)c3nc21	i	-7.1	nt	i	i	i	90	i
N#Cc1c(N2CCCCC2)nc(N)c2c(N)nc3c(c12)CC(c1ccccc1)O3 (stereo not given)	nt	nt	i	nt	nt	nt	nt	nt
O=S(=O)(c1ccc(Br)cc1)N1CCSC1c1ccc(Br)cc1 (stereo not given)	nt	nt	nt	i	nt	nt	nt	nt
COC(=O)c1sc2ccccc2c1NC(=O)c1cccs1	i	-1.4	i	i	i	i	642	i
COC(=O)/C=c1/s/c(=C(/C#N)C(=O)N2CCCCC2)n(-c2ccccc2)c1=O	i	i	nt	i	i	i	nt	nt
O=C(CCCN1CCC(c2ccccc2)C1)c1ccc2c(c1)OCCO2 (stereo not given)	i	-8.8	i	i	i	i	251	i
CCc1oc2ccccc2c1C(=O)CCN1CCCCC1	i	-7.1	i	i	i	i	196	i
Cc1c(NC2=C(Cl)C(=O)N(c3ccccc3)C2=O)c(=O)n(-c2ccccc2)n1C	i	-6.3	i	i	i	i	151	i
COc1ccc2sc(NC(=O)c3ccc([N+](=O)[O-])cc3)nc2c1	nt	nt	nt	i	nt	nt	nt	nt
COC(=O)\C(C(C)=O)=C(/C=C/C=C/N(C)C)N(C)C	i	-2.4	i	i	i	i	i	i
O=C(Nc1cccc(Br)c1)c1ccc(S(=O)(=O)N2CCc3ccccc3C2)cc1	nt	nt	nt	i	nt	nt	nt	nt
Cc1ccc(S(=O)(=O)N2CCN(C(=O)CSc3nnc(-c4ccco4)o3)CC2)cc1	i	-3	i	i	i	i	i	i
COCCN(CCOC)S(=O)(=O)c1ccc(C(=O)Nc2nnc(C)o2)cc1	i	i	i	i	i	i	nt	nt
O=C(CNC1CCCCCC1)Nc1ccc(S(=O)(=O)NC2CC2)cc1	i	-4.8	i	i	i	i	182	i
CC(=O)Nc1nc(-c2cccs2)cs1	i	i	i	i	i	i	nt	nt
CCc1cc2c(=O)c(-c3nc4ccccc4s3)coc2cc1OC(=O)c1ccco1	nt	nt	nt	i	nt	nt	nt	nt
COc1cc(NC(=O)c2cccs2)cc(OC)c1	i	-3.4	i	i	i	i	i	i
CCOc1ccc(NC(=O)COc2ccc(C)cc2Br)cc1	nt	nt	nt	i	nt	nt	nt	nt
CCOC(=O)Cc1csc(NC(=O)c2ccc(F)cc2)n1	nt	nt	nt	i	nt	nt	nt	nt
SMILES	Hsp90 inh	M1 antag	E coli WT exp	BAP1 inh	Ecoli tolC	M1 ag	M1 antag conf	mGluR4 antag
O=C(CN(c1ccccc1)S(=O)(=O)c1ccccc1)N1CCN(Cc2ccc3c(c2)OCO3)CC1	i	-4.1	i	i	i	i	436	i
O=C(c1oc(=O)c2ccccc2c1-c1ccccc1)N1CCN(C2CCCCC2)CC1	i	-6.6	i	i	i	i	349	i
CC1CCCCC1NC1CC(=O)N(c2ccccc2)C1=O (stereo not given)	nt	nt	nt	i	nt	nt	nt	nt
C=CCSc1nnc2c(n1)OC(c1cccnc1)N(C(C)=O)c1ccccc1-2 (stereo not given)	i	-4.2	i	i	i	i	373	i
CN(C)c1ccc(C=C2C(=O)OC(C)(C(C)(C)C)OC2=O)cc1 (stereo not given)	nt	nt	i	nt	nt	nt	nt	nt
O=C(CN1CCN(CCOCCO)CC1)N1c2ccccc2Sc2ccc(Cl)cc21	i	-17	i	i	i	i	24	i
C=CCOn1c(=O)c(=O)n(OCc2ccccc2)c2ccccc21	i	-2.6	i	i	i	i	i	i
CCOc1ccc(NC(=O)c2c(NC(=O)c3ccccc3F)sc3c2CCCC3)cc1	nt	nt	nt	i	nt	nt	nt	nt
COc1cc(C(=O)Nc2ccc(S(=O)(=O)Nc3cc(C)on3)cc2)cc(OC)c1OC	i	i	i	i	i	i	nt	nt
COc1cc2c(cc1OC)CN(C(=O)c1ccc(OC)c(S(=O)(=O)N3CCOCC3)c1)CC2	i	-0.84	i	i	i	i	i	i
Cc1ccc(NC(=O)c2cccc(C(=O)Nc3ccc(C)c(Cl)c3)c2)cc1Cl	nt	nt	nt	i	nt	nt	nt	nt
CCOC(=O)N1CCN(c2ncnc3c2[nH]c2ccc(F)cc23)CC1	nt	nt	i	nt	nt	nt	nt	nt
NC(=O)NCC12CC3CC(CC(C3)C1)C2	i	-2.9	i	i	i	i	i	i
CC(=O)NC(CC(=O)NCC(c1ccco1)N(C)C)c1ccccc1 (stereo not given)	nt	i	nt	nt	i	i	nt	nt
CC(C)CCn1c(NCCN(C)C)nc2c1c(=O)[nH]c(=O)n2C	i	-4	i	i	i	i	i	i
CN1C(=S)SC(/[N+]([O-])=C\c2cccs2)C1(C)C (stereo not given)	i	-8	i	i	i	i	i	i
Cc1cc(C)cc(-n2nc3c(c2NC(=O)c2ccccc2[N+](=O)[O-])CSC3)c1	nt	nt	nt	i	nt	nt	nt	nt
CC(C)CCN(C)C1CCN(S(=O)(=O)c2cccc(C(F)(F)F)c2)CC1	i	-9	i	i	i	i	215	i
COc1cc(C2C(C#N)=C(N)Oc3n[nH]c(C)c32)cc2c1OCO2 (stereo not given)	i	-4.8	i	i	i	i	i	i
CCCCn1c(=N)n(CC(=O)c2ccco2)c2ccccc21	nt	nt	i	i	nt	nt	nt	nt
Nc1[nH]c(=S)[nH]c(=O)c1-c1ccccc1	i	-2.3	i	i	i	i	i	i
O=C(CCN1CCc2ccccc2CC1)c1ccc2c(c1)OCCO2	i	-3.9	i	i	i	i	215	i
CCN1CCN(c2ccc(NC(=O)c3cccc4ncccc34)cc2)CC1	i	-5.1	i	i	i	i	i	i
CC1(C)CC(=O)c2c(nn(-c3ccccc3)c2N)C1	i	-2.4	i	i	i	i	i	i
COc1ccc2nc(NC(=O)c3ccc(S(=O)(=O)N(C)C)cc3)sc2c1	nt	nt	nt	i	nt	nt	nt	nt
C=CCOC(=O)COc1ccc2c(C)c(C)c(=O)oc2c1	i	-2.6	i	i	i	i	i	i
